Measurements published in ChEMBL document CHEMBL4007450, “Development of 1,2,4-Oxadiazoles as Potent and Selective Inhibitors of the Human Deacetylase Sirtuin 2: Structure-Activity Relationship, X-ray Crystal Structure, and Anticancer Activity” (J Med Chem, 2017).
Activity calls are given as the source filed them. The calls are words filed in the database; no cut-off is given here.

Experiments:
[1] = system: U-937; test: Cell cycle arrest in human U937 cells assessed as accumulation at G2/M phase at 25 uM after 48 hrs by propidium iodide staining-based FACS analysis; format: functional
[2] = system: U-937; test: Cell cycle arrest in human U937 cells assessed as accumulation at S phase at 25 uM after 48 hrs by propidium iodide staining-based FACS analysis; format: functional
[3] = system: NB-4; test: Induction of apoptosis in human NB4 cells assessed as pre-G1 accumulation at 25 uM after 48 hrs by propidium iodide staining-based FACS analysis; format: functional
Outline: (§1)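 Leukemia cells (U937, NB4, HL-60, K562) were grown in RPMI-1640 with 10% FBS, 2 mM L-glutamine and antibiotics, then treated for 48 h at 5, 10, 25 and 50 μM. 2.5×10^5 cells were stained 30 min in the dark in hypotonic PI buffer (0.1% Triton X-100, 0.1% citrate, 50 µg/mL PI, RNase A). Apoptosis was scored as pre-G1 content by flow cytometry. Duplicates, mean ± SD.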

[4] = system: K562; test: Induction of apoptosis in human K562 cells assessed as pre-G1 accumulation at 25 uM after 48 hrs by propidium iodide staining-based FACS analysis; format: functional; outline: as §1
[5] = system: MDA-MB-231; test: Induction of apoptosis in human MDA-MB-231 cells assessed as pre-G1 accumulation at 25 uM after 48 hrs by propidium iodide staining-based FACS analysis; format: functional
Outline: (§2)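 MDA-MB-231 breast cancer cells were grown in DMEM with 10% FBS, 2 mM L-glutamine and antibiotics, then exposed for 48 h at 5, 10, 25 or 50 μM. 2.5×10^5 cells were stained in hypotonic buffer with 50 µg/mL PI, 0.1% Triton X-100, 0.1% citrate and RNase A for 30 min in the dark. Pre-G1 fraction was measured by flow cytometry. Biological duplicates, mean ± SD.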

[6] = system: OCI-AML-3; test: Antiproliferative activity against human OCI-AML3 cells harboring NPM1c+, DNMT3A R882C mutant assessed as cell growth inhibition after 48 hrs by WST1 assay; format: functional, cell-based; details: OCI-AML-3, 48 h
Outline: (§3)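 WST-1 proliferation assay. Cells plated in triplicate at 5×10^3 cells/well and exposed to increasing compound concentrations for 48 h at 37 °C, 5% CO2. WST-1 reagent was then added for 1 h. IC50 was obtained by nonlinear regression of each cell line's dose-response curve.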

[7] = Antiproliferative activity against human IMS-M2 cells harboring NPM1c+ assessed as cell growth inhibition after 48 hrs by WST1 assay; format: functional, cell-based; details: IMS-M2, 48 h; outline: as §3
[8] = system: OCI-AML2; test: Antiproliferative activity against human OCI-AML2 cells harboring DNMT3A R635W mutant assessed as cell growth inhibition after 48 hrs by WST1 assay; format: functional, cell-based; details: OCI-AML2, 48 h; outline: as §3
[9] = system: MV4-11; test: Antiproliferative activity against human MV4-11 cells harboring FLT3-ITD [t(4;11)(q21;q23)], MLL/MLLT2(AF4) mutant assessed as cell growth inhibition after 48 hrs by WST1 assay; format: functional, cell-based; details: MV4-11, 48 h; outline: as §3
[10] = system: Kasumi 1; test: Antiproliferative activity against human Kasumi-1 cells harboring AML1-ETO [t(8:21)] mutant assessed as cell growth inhibition after 48 hrs by WST1 assay; format: functional, cell-based; details: Kasumi 1, 48 h; outline: as §3
[11] = system: U-937; test: Antiproliferative activity against human U937 cells harboring p53+/- assessed as cell growth inhibition after 48 hrs by WST1 assay; format: functional, cell-based; details: U-937, 48 h; outline: as §3
[12] = system: NB-4; test: Antiproliferative activity against human NB4 cells harboring PML-RARalpha [t(15;17)(q22;q12)] mutant assessed as cell growth inhibition after 48 hrs by WST1 assay; format: functional, cell-based; details: NB-4, 48 h; outline: as §3
[13] = system: HL-60; test: Antiproliferative activity against human p53 deficient HL60 cells assessed as cell growth inhibition after 48 hrs by WST1 assay; format: functional, cell-based; details: HL-60, 48 h; outline: as §3
[14] = system: KARPAS-299; test: Antiproliferative activity against human KARPAS299 cells harboring NPM1/ALK, [t(2;5)(p23;q35)] mutant assessed as cell growth inhibition after 48 hrs by WST1 assay; format: functional, cell-based; details: KARPAS-299, 48 h; outline: as §3
[15] = target: T1, NAD-dependent protein deacetylase sirtuin-2 (Homo sapiens, UniProt Q8IXJ6)
T1 sequence (Q8IXJ6 whole entry): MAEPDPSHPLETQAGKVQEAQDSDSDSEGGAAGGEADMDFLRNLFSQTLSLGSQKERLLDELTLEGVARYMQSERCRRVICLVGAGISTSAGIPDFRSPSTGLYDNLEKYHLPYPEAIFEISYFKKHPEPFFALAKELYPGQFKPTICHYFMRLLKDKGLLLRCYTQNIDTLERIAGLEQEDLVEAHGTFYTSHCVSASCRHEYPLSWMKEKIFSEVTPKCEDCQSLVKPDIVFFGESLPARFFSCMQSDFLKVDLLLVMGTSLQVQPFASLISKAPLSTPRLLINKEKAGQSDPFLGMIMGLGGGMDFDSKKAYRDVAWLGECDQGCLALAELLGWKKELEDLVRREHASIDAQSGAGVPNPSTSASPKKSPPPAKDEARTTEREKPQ

[16] = target: NAD-dependent protein deacylase sirtuin-5, mitochondrial (Homo sapiens) (UniProt Q9NXA8); test: Inhibition of human SIRT5 (34 to 302 residues) desuccinylase activity expressed in Escherichia coli using CPS1 peptide as substrate at 100 uM after 45 mins in presence of NAD+ by pNCA/GDH-based microplate spectrophotometric analysis
NAD-dependent protein deacylase sirtuin-5, mitochondrial (Homo sapiens), sequence (Q9NXA8 37-310 limits assumed): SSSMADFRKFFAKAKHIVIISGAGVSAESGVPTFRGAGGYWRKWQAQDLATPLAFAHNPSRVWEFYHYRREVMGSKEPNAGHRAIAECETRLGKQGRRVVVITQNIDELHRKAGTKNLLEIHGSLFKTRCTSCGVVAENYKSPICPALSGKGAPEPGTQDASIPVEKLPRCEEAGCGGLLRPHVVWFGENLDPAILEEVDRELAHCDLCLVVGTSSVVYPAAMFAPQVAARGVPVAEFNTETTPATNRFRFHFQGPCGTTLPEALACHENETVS

[17] = target: NAD-dependent protein deacylase sirtuin-5, mitochondrial (Homo sapiens) (UniProt Q9NXA8); test: Inhibition of human SIRT5 (34 to 302 residues) deacetylase activity expressed in Escherichia coli using Prx1 peptide as substrate at 100 uM after 45 mins in presence of NAD+ by pNCA/GDH-based microplate spectrophotometric analysis
[18] = system: HL-60; test: Induction of apoptosis in human HL60 cells assessed as pre-G1 accumulation at 50 uM after 48 hrs by propidium iodide staining-based FACS analysis; format: functional; outline: as §1
[19] = target: T2, NAD-dependent protein deacetylase sirtuin-1 (Homo sapiens) (UniProt Q96EB6); details: 100 uM
T2 sequence (whole entry): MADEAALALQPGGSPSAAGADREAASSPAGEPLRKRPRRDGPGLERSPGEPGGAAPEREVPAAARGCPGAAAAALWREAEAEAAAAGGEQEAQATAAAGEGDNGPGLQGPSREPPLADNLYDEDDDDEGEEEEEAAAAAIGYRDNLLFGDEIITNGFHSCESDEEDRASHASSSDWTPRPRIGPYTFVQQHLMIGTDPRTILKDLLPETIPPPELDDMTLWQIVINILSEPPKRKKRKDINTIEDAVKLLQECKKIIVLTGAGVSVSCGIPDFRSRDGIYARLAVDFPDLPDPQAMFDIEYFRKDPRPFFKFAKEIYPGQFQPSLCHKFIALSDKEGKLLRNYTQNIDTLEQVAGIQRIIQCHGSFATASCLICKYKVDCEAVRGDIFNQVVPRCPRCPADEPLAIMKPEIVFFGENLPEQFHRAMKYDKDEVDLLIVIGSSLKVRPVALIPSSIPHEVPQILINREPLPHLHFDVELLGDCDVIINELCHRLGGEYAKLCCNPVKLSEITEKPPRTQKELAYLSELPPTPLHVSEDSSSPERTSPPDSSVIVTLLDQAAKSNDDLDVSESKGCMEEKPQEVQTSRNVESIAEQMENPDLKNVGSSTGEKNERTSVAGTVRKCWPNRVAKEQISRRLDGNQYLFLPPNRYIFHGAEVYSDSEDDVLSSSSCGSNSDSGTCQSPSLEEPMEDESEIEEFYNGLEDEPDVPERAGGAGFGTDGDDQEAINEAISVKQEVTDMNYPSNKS

[20] = target: T3, NAD-dependent protein deacetylase sirtuin-2 (Homo sapiens) (UniProt Q8IXJ6); details: 5 to 25 uM
T3 sequence (whole entry): T1 sequence (Q8IXJ6 whole entry)

[21] = target: T3, NAD-dependent protein deacetylase sirtuin-2 (Homo sapiens); details: 5 to 25 uM; remark: listed apart in the source
[22] = system: U-937; test: Induction of apoptosis in human U937 cells assessed as pre-G1 accumulation at 25 uM after 48 hrs by propidium iodide staining-based FACS analysis; format: functional; outline: as §1
[23] = system: NB-4; test: Induction of apoptosis in human NB4 cells assessed as pre-G1 accumulation at 50 uM after 48 hrs by propidium iodide staining-based FACS analysis; format: functional; outline: as §1
[24] = system: MDA-MB-231; test: Induction of apoptosis in human MDA-MB-231 cells assessed as pre-G1 accumulation at 50 uM after 48 hrs by propidium iodide staining-based FACS analysis; format: functional; outline: as §2

SMILES: Clc1ccc(-c2noc(CBr)n2)cc1
- Activity [1]: Active

SMILES: COc1ccc(-c2noc(CCCBr)n2)cc1
- Activity [2]: Active
- Activity [3]: >80%
- Activity [4]: >80%
- Activity [5]: >80%
- IC50 [6]: 62 µM
- IC50 [7]: 18.4 µM
- IC50 [8]: 37 µM
- IC50 [9]: 16 µM
- IC50 [10]: 10.3 µM
- IC50 [11]: 25 µM
- IC50 [12]: 12 µM
- IC50 [13]: 30 µM
- IC50 [14]: 36 µM
- IC50 [15]: 10.4 µM

SMILES: N#C/C(=C\c1ccc(-c2cc(Cl)ccc2Cl)o1)C(=O)Nc1cccc2ncccc12
- inhibition [16]: Active
- inhibition [17]: Active
- Activity [18]: 6%
- inhibition [19]: Active
- inhibition [20]: inactive
- inhibition [21]: inactive

SMILES: Fc1ccc(-c2noc(CCCBr)n2)cc1
- Activity [22]: 11.1 - 37.1%
- Activity [23]: 30 - 40%
- Activity [24]: 30 - 40%
- IC50 [15]: 19.8 µM
